Test results taken from ChEMBL document CHEMBL1140523, “Benzazepinone Nav1.7 blockers: potential treatments for neuropathic pain” (Bioorg Med Chem Lett, 2007).
pIC50: −log10 of the molar value.

Key:
[1] = target: Sodium channel protein type 9 subunit alpha (Homo sapiens, UniProt Q15858); test: Inhibition of human sodium channel Nav1.7 by FRET assay
Procedure, shortened: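 hNav1.7 block was measured in a functional membrane-potential assay read out as FRET between two membrane-associated dyes.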

hERG (KCNH2) = hERG (KCNH2) (Homo sapiens, UniProt Q12809); test: (§1) Displacement of [35S]MK-0499 from hERG at 10 uM; details: probe [35S]MK-0499
Chain of hERG (KCNH2) (Q12809 whole entry): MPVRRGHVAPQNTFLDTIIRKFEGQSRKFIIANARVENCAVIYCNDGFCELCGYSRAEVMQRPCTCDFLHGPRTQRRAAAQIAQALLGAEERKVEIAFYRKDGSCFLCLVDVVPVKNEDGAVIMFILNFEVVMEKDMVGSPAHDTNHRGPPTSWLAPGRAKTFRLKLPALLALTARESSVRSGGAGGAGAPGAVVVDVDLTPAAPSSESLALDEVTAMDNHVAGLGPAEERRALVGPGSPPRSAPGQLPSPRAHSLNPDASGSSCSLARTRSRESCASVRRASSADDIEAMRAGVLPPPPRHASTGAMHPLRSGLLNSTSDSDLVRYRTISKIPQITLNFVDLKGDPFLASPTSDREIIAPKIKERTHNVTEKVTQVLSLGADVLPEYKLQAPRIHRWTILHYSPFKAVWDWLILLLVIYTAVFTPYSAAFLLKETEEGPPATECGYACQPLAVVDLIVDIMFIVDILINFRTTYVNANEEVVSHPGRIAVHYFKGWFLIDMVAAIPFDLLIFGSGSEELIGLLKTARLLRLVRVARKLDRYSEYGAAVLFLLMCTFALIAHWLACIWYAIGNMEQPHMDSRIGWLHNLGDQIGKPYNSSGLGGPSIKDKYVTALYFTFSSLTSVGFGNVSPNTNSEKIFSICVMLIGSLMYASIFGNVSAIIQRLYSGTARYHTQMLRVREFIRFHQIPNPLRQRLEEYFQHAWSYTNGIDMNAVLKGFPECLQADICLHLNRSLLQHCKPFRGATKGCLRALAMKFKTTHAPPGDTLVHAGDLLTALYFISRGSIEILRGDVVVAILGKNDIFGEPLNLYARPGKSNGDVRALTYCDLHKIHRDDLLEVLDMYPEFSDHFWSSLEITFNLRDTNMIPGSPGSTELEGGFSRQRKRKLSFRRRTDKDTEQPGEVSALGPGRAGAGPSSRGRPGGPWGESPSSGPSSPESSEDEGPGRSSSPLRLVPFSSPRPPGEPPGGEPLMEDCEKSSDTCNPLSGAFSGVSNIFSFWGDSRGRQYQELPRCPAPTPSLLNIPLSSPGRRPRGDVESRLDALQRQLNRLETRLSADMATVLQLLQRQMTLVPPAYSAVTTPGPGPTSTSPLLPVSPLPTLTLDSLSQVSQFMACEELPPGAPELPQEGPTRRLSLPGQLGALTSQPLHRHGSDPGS

[2] = Plasma clearance in Sprague-Dawley rat at 1 mg/kg, iv or 3 mg/kg, po; type: ADME, organism-based
Procedure, shortened: (§2)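 Fasted male Sprague–Dawley rats received 1.0 mg/kg iv through a femoral vein cannula (n = 3) or 3.0 mg/kg po by gavage (n = 3). Serial blood was drawn at 5 min (iv only), 15 and 30 min, and 1, 2, 4, 6 and 8 h. Plasma was protein-precipitated with acetonitrile and analysed by LC–MS/MS.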

[3] = (§3) Oral bioavailability in Sprague-Dawley rat at 3 mg/kg; type: ADME, organism-based; details: Sprague-Dawley, in vivo; procedure, shortened: as §2
Rattus norvegicus [4] = test: Reversal of allodynia in rat at 10 mg/kg, po after 4 hrs; type: functional
[5] = Cmax in Sprague-Dawley rat at 1 mg/kg, iv or 3 mg/kg, po; type: ADME, organism-based; details: in vivo; procedure, shortened: as §2
Rattus norvegicus [6] = test: Reversal of allodynia in rat at 10 mg/kg, po after 2 hrs; type: functional
[7] = (§4) Half life in Sprague-Dawley rat at 1 mg/kg, iv or 3 mg/kg, po; type: ADME, organism-based; details: Sprague-Dawley, in vivo; procedure, shortened: as §2
Rattus norvegicus [8] = test: as §3; type: ADME, organism-based; details: in vivo; procedure, shortened: as §2
[9] = target: Voltage-gated inwardly rectifying potassium channel KCNH2 (Homo sapiens, UniProt Q12809); test: as §1; details: 10 µM
Chain of Voltage-gated inwardly rectifying potassium channel KCNH2 (Q12809 whole entry): as above

Rattus norvegicus [10] = test: as §4; type: ADME, organism-based; details: in vivo; procedure, shortened: as §2

Chain of Sodium channel protein type 9 subunit alpha (Q15858 whole entry): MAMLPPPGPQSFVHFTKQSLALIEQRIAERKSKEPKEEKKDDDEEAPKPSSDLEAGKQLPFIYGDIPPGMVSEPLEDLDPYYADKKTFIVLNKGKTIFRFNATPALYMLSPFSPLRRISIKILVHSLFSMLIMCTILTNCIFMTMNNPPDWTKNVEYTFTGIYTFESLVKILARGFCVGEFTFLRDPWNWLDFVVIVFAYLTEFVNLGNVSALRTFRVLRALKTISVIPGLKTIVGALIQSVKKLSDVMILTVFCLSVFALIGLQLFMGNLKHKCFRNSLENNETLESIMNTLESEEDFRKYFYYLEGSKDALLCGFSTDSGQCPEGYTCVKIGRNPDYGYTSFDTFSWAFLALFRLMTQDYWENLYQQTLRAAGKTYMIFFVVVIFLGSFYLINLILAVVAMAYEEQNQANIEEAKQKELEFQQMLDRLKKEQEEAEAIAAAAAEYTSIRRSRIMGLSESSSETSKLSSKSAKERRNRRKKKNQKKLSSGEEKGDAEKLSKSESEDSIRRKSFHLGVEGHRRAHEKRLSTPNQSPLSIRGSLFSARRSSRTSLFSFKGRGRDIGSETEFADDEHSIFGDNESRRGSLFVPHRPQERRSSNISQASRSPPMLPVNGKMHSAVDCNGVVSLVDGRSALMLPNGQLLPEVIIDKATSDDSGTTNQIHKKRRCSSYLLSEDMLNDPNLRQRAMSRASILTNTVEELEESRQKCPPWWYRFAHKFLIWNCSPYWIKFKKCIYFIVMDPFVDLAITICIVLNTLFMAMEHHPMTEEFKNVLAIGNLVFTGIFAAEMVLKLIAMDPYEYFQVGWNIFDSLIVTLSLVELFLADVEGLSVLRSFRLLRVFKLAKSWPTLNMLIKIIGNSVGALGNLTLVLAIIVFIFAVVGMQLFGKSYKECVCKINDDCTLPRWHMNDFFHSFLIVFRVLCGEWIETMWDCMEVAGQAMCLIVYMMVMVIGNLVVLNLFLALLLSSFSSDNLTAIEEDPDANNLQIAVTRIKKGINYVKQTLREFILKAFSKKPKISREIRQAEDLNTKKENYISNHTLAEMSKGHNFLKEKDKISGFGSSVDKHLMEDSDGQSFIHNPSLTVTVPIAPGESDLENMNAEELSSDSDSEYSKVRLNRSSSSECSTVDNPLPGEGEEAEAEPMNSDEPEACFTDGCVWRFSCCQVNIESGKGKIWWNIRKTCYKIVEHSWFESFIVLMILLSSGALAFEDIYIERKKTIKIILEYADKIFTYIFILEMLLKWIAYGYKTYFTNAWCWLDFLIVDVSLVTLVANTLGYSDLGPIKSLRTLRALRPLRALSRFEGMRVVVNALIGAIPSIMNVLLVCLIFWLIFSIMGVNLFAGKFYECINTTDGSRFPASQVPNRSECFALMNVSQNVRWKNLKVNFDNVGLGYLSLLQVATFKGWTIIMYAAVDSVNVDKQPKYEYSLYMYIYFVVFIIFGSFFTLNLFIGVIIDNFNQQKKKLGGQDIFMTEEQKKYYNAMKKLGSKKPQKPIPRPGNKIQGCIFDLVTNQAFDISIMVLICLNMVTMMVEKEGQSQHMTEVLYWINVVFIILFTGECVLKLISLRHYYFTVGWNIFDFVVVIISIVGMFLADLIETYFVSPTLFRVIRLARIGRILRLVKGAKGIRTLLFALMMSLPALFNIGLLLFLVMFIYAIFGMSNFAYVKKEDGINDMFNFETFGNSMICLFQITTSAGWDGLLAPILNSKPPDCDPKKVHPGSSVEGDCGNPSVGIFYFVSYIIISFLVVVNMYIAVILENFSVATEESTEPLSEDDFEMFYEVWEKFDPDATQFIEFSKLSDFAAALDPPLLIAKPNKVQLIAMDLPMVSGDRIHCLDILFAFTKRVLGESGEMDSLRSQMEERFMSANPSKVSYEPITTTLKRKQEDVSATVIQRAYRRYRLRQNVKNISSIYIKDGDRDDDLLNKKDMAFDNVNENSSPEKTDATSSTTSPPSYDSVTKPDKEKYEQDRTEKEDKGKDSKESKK

SMILES | pIC50 [1] | clearance [2] | bioavailability [3] | Cmax [5] | half-life [7] | F (Rattus norvegicus [8]) | t1/2 (Rattus norvegicus [10]) | inhibition at 10 µM (hERG (KCNH2)) | Activity (Rattus norvegicus [4]) | Activity (Rattus norvegicus [6]) | Inhibition [9]
CC(C)N1C(=O)[C@H](NC(=O)[C@@H](Cc2ccccc2OC(F)(F)F)NC(=O)c2ccccc2C(F)(F)F)CCc2ccccc21 | 7.01 |  |  |  |  |  |  | 0% |  |  | 
CC(=O)N[C@H](Cc1ccccc1OC(F)(F)F)C(=O)N[C@@H]1CCc2ccccc2N(C(C)C)C1=O | < 6.00 |  |  |  |  |  |  | 9% |  |  | 
CC(C)N1C(=O)[C@H](NC(=O)[C@@H](Cc2c(F)cccc2F)NC(=O)c2ccc(F)cc2C(F)(F)F)CCc2cc(Cl)ccc21 | 6.54 | 19 mL/min/kg | 68% | 740 nM | 2 h |  |  | 7% | 35% | 18% | 
CC(C)N1C(=O)[C@H](NC(=O)[C@@H](Cc2ccccc2OC(F)(F)F)NC(=O)OC(C)(C)C)CCc2ccccc21 |  |  |  |  |  |  |  | 17% |  |  | 
CC(C)N1C(=O)[C@H](NC(=O)[C@@H](Cc2ccccc2OC(F)(F)F)NC(=O)c2cncnc2)CCc2ccccc21 | < 6.00 |  |  |  |  |  |  |  |  |  | 
CC(C)N1C(=O)[C@H](NC(=O)[C@@H](Cc2ccccc2OC(F)(F)F)NC(=O)c2ccc(C(F)(F)F)cc2)CCc2ccccc21 | 6.76 |  |  |  |  |  |  | 43% |  |  | 
CC(C)N1C(=O)[C@H](NC(=O)[C@@H](Cc2ccc(F)cc2F)NC(=O)c2ccc(F)cc2C(F)(F)F)CCc2cc(Cl)ccc21 | < 6.00 |  |  |  |  |  |  |  |  |  | 
CC(C)N1C(=O)[C@H](NC(=O)[C@@H](Cc2ccccc2OC(F)(F)F)NC(=O)C(C)(C)C)CCc2ccccc21 | 6.88 | 31 mL/min/kg | 16% | 140 nM | 1.8 h |  |  | 18% |  |  | 
CC(C)N1C(=O)[C@H](NC(=O)[C@@H](Cc2ccccc2F)NC(=O)c2ccc(F)cc2C(F)(F)F)CCc2cc(Cl)ccc21 | 7.52 | 44 mL/min/kg | 90% | 330 nM | 2.8 h |  |  | 32% | 28% | 56% | 
CC(C)N1C(=O)[C@H](NC(=O)[C@@H](Cc2c(Cl)cccc2Cl)NC(=O)c2ccc(F)cc2C(F)(F)F)CCc2cc(Cl)ccc21 | 6.97 | 12 mL/min/kg | 70% | 1470 nM | 2.9 h |  |  | 20% | 9% | 14% | 
CC(C)N1C(=O)[C@H](NC(=O)[C@@H](Cc2ccccc2OC(F)(F)F)NC(=O)c2ccc(F)cc2C(F)(F)F)CCc2ccccc21 | 6.89 | 51 mL/min/kg | 86% | 430 nM | 2.6 h |  |  | 31% |  |  | 
CC(C)N1C(=O)C(NC(=O)[C@@H](Cc2ccccc2OC(F)(F)F)NC(=O)OC(C)(C)C)CCc2cccnc21 (stereo in doubt; 24) | 7.10 |  |  |  |  | 4% | 1.9 h |  |  |  | 7%
CC(C)N1C(=O)[C@H](NC(=O)[C@@H](Cc2ccccc2OC(F)(F)F)NC(=O)C(F)(F)F)CCc2ccccc21 | 6.06 |  |  |  |  |  |  | 40% |  |  | 
CC(C)N1C(=O)[C@H](NC(=O)[C@@H](Cc2ccccc2OC(F)(F)F)NC(=O)c2ccccc2)CCc2ccccc21 | 7.66 | 43 mL/min/kg | 18% | 150 nM | 1.5 h |  |  | 83% |  |  | 
CC(C)N1C(=O)[C@H](NC(=O)[C@@H](Cc2ccccc2OC(F)(F)F)NC(=O)C(C)(C(F)(F)F)C(F)(F)F)CCc2ccccc21 | 6.69 | 23 mL/min/kg | 42% | 330 nM | 2.5 h |  |  | 10% |  |  | 
CC(C)N1C(=O)[C@H](NC(=O)[C@@H](Cc2ccccc2OC(F)(F)F)NC(=O)c2ccc(F)cc2C(F)(F)F)CCc2cc(Cl)ccc21 | 6.77 | 29 mL/min/kg | 65% | 520 nM | 2.6 h |  |  | 7% |  |  | 
CC(C)N1C(=O)[C@H](NC(=O)[C@@H](Cc2ccccc2OC(F)(F)F)NC(=O)c2ncccn2)CCc2ccccc21 | < 6.00 |  |  |  |  |  |  | 15% |  |  | 

Further compounds by rising pIC50 [1], results first:

pIC50 [1] | clearance [2] | bioavailability [3] | Cmax [5] | half-life [7] | F (Rattus norvegicus [8]) | t1/2 (Rattus norvegicus [10]) | SMILES | inhibition at 10 µM (hERG (KCNH2)) | Activity (Rattus norvegicus [4]) | Activity (Rattus norvegicus [6]) | Inhibition [9]
6.34 |  |  |  |  |  |  | CC(C)N1C(=O)[C@H](NC(=O)[C@@H](Cc2ccccc2OC(F)(F)F)NC(=O)c2ccncc2)CCc2ccccc21 | 44% |  |  | 
6.63 | 32 mL/min/kg | 42% | 260 nM | 2.2 h |  |  | CC(C)N1C(=O)[C@H](NC(=O)[C@@H](Cc2cc(F)ccc2F)NC(=O)c2ccc(F)cc2C(F)(F)F)CCc2cc(Cl)ccc21 | 10% | 61% | 55% | 
6.75 | 43 mL/min/kg | 60% | 550 nM | 1.2 h |  |  | CC(C)N1C(=O)[C@H](NC(=O)[C@@H](Cc2ccccc2OC(F)(F)F)NC(=O)c2ccccn2)CCc2ccccc21 | 61% |  |  | 
6.84 |  |  |  |  |  |  | CC(C)N1C(=O)[C@H](NC(=O)[C@@H](Cc2cccc(F)c2F)NC(=O)c2ccc(F)cc2C(F)(F)F)CCc2cc(Cl)ccc21 | 3% |  |  | 
6.97 | 13 mL/min/kg | 31% |  | 3 h |  |  | CC(C)N1C(=O)[C@H](NC(=O)[C@@H](Cc2ccccc2OC(F)(F)F)NC(=O)OC(C)(C)C)CCc2cc(Cl)ccc21 | 32% |  |  | 
7.03 | 66 mL/min/kg | 50% | 240 nM | 2.1 h |  |  | CC(C)N1C(=O)[C@H](NC(=O)[C@@H](Cc2ccccc2OC(F)(F)F)NC(=O)c2ccc(F)cc2)CCc2ccccc21 | 26% |  |  | 
7.10 | 24 mL/min/kg |  |  | 1.4 h | 27% |  | CC(C)N1C(=O)C(NC(=O)[C@@H](Cc2ccccc2OC(F)(F)F)NC(=O)OC(C)(C)C)CCc2cccnc21 (stereo in doubt; 25) |  |  |  | 18%
7.36 | 40 mL/min/kg | 25% |  | 2 h |  |  | CC(C)N1C(=O)[C@H](NC(=O)[C@@H](Cc2ccccc2OC(F)(F)F)NC(=O)OC(C)(C)C)COc2ccccc21 | 17% |  |  | 
